Calls of active or inactive are those of the source. No cut-off for these calls is given here.
Legend:
Assay type in all cases: cell-based
[1] = test system: Cystic fibrosis transmembrane conductance regulator (Homo sapiens), P13569 [F508del]; experiment: Potentiation of CFTR F508 deletion mutant (unknown origin) expressed in CFBE41o- cells coexpressing HS-YFP assessed as increase in halide influx measuring HS-YFP quenching measured after acute treatment at 1 uM after 24 hrs in presence of forskolin and CFTR inhibitor-172 by fluorescent method
[2] = test system: Cystic fibrosis transmembrane conductance regulator (Homo sapiens), P13569 [F508del]; experiment: Corrector activity at CFTR F508del mutant (unknown origin) expressed in forskolin/VX-770-stimulated human CFBE41o- cells co-expressing HS-YFP assessed as increase in iodide influx measuring HS-YFP quenching at 2 to 10 uM incubated for 24 hrs by fluorescent method; conditions: dose microM 2-10, time 24.0 hrs
Method in brief: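 CFBE41o- bronchial epithelial cells stably expressing F508del-CFTR and halide-sensitive YFP, incubated 24 h with compound at 2 and 10 μM, vehicle (DMSO), or VX-809 (1 μM) as positive control. F508del-CFTR activity at the plasma membrane was then read as the rate of HS-YFP quenching caused by iodide influx.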

[3] = molecular target: Cystic fibrosis transmembrane conductance regulator (Homo sapiens, UniProt P13569, F508DEL); experiment: (§1) Potentiation of CFTR F508 deletion mutant (unknown origin) expressed in CFBE41o- cells coexpressing HS-YFP assessed as increase in iodide influx measuring HS-YFP quenching incubated for 20 mins in presence of forskolin by fluorescent method
[4] = test system: Cystic fibrosis transmembrane conductance regulator (Homo sapiens), P13569 [F508del]; experiment: as §1; conditions: filed as opener
[5] = test system: Cystic fibrosis transmembrane conductance regulator (Homo sapiens), P13569 [F508del]; experiment: Potentiation of CFTR F508 deletion mutant (unknown origin) expressed in CFBE41o- cells coexpressing HS-YFP assessed as increase in halide influx measuring HS-YFP quenching measured after acute treatment at 10 uM after 24 hrs in presence of forskolin and CFTR inhibitor-172 by fluorescent method
[6] = test system: Cystic fibrosis transmembrane conductance regulator (Homo sapiens), P13569 [F508del]; experiment: Potentiation of CFTR F508del mutant (unknown origin) expressed in human CFBE41o- cells co-expressing HS-YFP assessed as increase in halide influx measuring HS-YFP quenching measured after acute treatment at 2 to 20 uM for 20 mins in presence of forskolin by fluorescent method; conditions: filed as opener, dose microM 2-20, time 20.0 min
Method in brief: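 CFBE41o- cells stably co-expressing F508del-CFTR and HS-YFP were held 24 h at 32°C to rescue mutant trafficking. Cells were then acutely treated with compound (2 and 20 μM) plus forskolin (20 μM). Controls were forskolin alone and forskolin plus VX-770 (1 μM). Halide influx was read as the HS-YFP quenching rate.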

[7] = test system: Cystic fibrosis transmembrane conductance regulator (Homo sapiens), P13569 [F508del]; experiment: Potentiation of CFTR F508 deletion mutant (unknown origin) expressed in CFBE41o- cells coexpressing HS-YFP assessed as increase in halide influx measuring HS-YFP quenching measured after acute treatment at 0.08 to 50 uM after 24 hrs in presence of forskolin by fluorescent method; conditions: filed as opener, dose microM 0.08-50, time 24.0 hrs
Method in brief: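 Concentration-response on CFBE41o- cells co-expressing F508del-CFTR and HS-YFP, pre-incubated 24 h at 32°C to rescue maturation. Compound was added acutely over 80 nM–50 μM with forskolin. Controls were forskolin alone and VX-770 (1 μM). Activity was measured by HS-YFP quenching from halide influx.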

Chain of Cystic fibrosis transmembrane conductance regulator (Homo sapiens), P13569 [F508del] (P13569 as listed by the source): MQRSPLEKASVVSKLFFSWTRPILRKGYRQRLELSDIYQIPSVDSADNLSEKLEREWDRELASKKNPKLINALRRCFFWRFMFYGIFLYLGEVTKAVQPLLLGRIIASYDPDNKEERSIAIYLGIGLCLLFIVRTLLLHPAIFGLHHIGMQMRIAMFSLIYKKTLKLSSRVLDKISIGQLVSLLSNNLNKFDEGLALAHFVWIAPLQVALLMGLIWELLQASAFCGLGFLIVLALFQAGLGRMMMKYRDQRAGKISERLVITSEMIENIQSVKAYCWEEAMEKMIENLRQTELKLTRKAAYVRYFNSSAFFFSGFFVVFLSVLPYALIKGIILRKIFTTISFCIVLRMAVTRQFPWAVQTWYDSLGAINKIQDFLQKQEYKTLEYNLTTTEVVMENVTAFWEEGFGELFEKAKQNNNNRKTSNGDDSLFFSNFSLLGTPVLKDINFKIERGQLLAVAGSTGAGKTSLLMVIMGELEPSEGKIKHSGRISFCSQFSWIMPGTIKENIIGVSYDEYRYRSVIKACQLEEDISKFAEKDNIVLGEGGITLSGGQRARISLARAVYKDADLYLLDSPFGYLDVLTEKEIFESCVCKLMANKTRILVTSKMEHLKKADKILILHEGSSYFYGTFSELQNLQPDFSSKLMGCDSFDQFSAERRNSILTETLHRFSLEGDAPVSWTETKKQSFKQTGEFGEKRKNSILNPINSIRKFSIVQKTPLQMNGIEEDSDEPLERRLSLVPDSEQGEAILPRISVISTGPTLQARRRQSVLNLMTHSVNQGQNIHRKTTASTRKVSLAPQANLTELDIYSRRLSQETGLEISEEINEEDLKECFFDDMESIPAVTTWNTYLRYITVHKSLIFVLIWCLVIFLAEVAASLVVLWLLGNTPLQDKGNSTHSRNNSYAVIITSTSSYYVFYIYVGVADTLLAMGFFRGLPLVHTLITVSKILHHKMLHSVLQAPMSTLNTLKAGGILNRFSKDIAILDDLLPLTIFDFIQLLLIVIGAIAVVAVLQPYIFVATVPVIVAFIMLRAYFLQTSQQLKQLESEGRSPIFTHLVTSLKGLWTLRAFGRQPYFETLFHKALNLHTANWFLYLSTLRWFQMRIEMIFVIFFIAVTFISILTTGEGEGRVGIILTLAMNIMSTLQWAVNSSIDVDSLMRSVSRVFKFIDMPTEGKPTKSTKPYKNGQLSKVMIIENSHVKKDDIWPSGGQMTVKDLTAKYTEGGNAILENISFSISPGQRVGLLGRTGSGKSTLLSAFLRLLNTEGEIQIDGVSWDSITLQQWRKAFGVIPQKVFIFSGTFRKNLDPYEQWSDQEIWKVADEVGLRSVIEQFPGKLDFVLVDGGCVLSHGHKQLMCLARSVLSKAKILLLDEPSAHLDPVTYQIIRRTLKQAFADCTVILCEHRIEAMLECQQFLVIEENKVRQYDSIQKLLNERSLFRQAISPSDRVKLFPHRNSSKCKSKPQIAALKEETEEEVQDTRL
Chain of Cystic fibrosis transmembrane conductance regulator (P13569 as listed by the source): as above

| Structure (SMILES) | Activity [2] | other results |
| --- | --- | --- |
| CC(C)(C)c1cc(C(C)(C)C)c(NC(=O)c2c[nH]c3ccccc3c2=O)cc1O |  | Activity [1]: inactive |
| CCOC(=O)Cc1csc(NC(=O)c2cc(OC)c(OC)c(OC)c2)n1 | inactive |  |
| O=C(O)Cc1csc(NC(=O)c2ccc(Cl)cc2)n1 | inactive |  |
| CCN(C(=O)c1ccc(Cl)cc1)c1nc(CC(=O)O)cs1 | inactive |  |
| CCOC(=O)Cc1csc(NC(=O)c2ccc(I)cc2)n1 | inactive |  |
| CCOC(=O)Cc1csc(NC(=O)c2ccccc2)n1 | inactive |  |
| O=C(O)Cc1csc(NC(=O)c2ccc(I)cc2)n1 | inactive |  |
| CCOC(=O)Cc1csc(N(CC)C(=O)c2cc(OC)c(OC)c(OC)c2)n1 | inactive |  |
| O=C(O)Cc1csc(NC(=O)c2ccccc2)n1 | inactive |  |
| CCOC(=O)Cc1csc(NC(=O)c2ccc(Cl)cc2)n1 | inactive |  |
| CCN(C(=O)c1cc(OC)c(OC)c(OC)c1)c1nc(CC(=O)O)cs1 | inactive |  |
| CCOC(=O)Cc1csc(N(CC)C(=O)c2ccc(I)cc2)n1 | inactive | EC50 [3]: 3.2 µM; Emax [4]: 1.9; Activity [5]: inactive; Activity [6]: Active; Activity [7]: Active |
| COc1cc(C(=O)Nc2nc(CC(=O)O)cs2)cc(OC)c1OC | inactive |  |
| CCN(C(=O)c1ccccc1)c1nc(CC(=O)O)cs1 | inactive |  |
| CCOC(=O)Cc1csc(N(CC)C(=O)c2ccc(Cl)cc2)n1 | inactive | EC50 [3]: 1.8 µM; Emax [4]: 1.8; Activity [5]: inactive; Activity [6]: Active; Activity [7]: Active |
| CCOC(=O)Cc1csc(N(CC)C(=O)c2ccccc2)n1 | inactive |  |
| CCN(C(=O)c1ccc(I)cc1)c1nc(CC(=O)O)cs1 | inactive |  |

— ChEMBL document CHEMBL4665741, “Synthesis and biological evaluation of thiazole derivatives on basic defects underlying cystic fibrosis” (Bioorg Med Chem Lett, 2020)
